Measurements published in ChEMBL document CHEMBL1156147, “Phosphoramidates of 2'-beta-D-arabinouridine (AraU) as phosphate prodrugs; design, synthesis, in vitro activity and metabolism” (Bioorg Med Chem, 2010).
The source made the active and inactive calls. No cut-off for these calls is given here.

Legend:
[1] = test system: Human immunodeficiency virus 2; test: Antiviral activity against HIV2 infected human CEM cells assessed as inhibition of syncytia formation after 4 days; type: functional, organism-based; conditions: CCRF-CEM
How it was run: (§1)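 Human CEM cells (~3 × 10^5 cells/mL) were infected with ~100 CCID50/mL of HIV-1(IIIB) or HIV-2(ROD) and seeded with compound dilutions. Syncytia formation was examined microscopically after 4 days at 37 °C. EC50 is the concentration reducing virus-induced cytopathicity by 50%.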

[2] = test system: Human immunodeficiency virus 1; test: Antiviral activity against HIV1 3B infected human CEM cells assessed as inhibition of syncytia formation after 4 days; type: functional, organism-based; conditions: CCRF-CEM; how it was run: as §1
[3] = test system: NB-4; test: Cytostatic activity against human NB4 cells; type: functional, cell-based
How it was run: (§2)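 Leukaemia cells were exposed to serial dilutions from 100 μM down to 0.02 μM for 72 h at 37 °C, 5% CO2. MTS was then added for a further 4 h. Absorbance was read at 490 nm and viability calculated relative to untreated controls. IC50 is the concentration at which 50% of cells are no longer viable.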

[4] = test system: HL-60; test: Cytostatic activity against human HL60 cells; type: functional, cell-based; how it was run: as §2
[5] = test system: KG-1; test: Cytostatic activity human KG1 cells; type: functional, cell-based; how it was run: as §2
[6] = test system: U-937; test: Cytostatic activity human U937 cells; type: functional, cell-based; how it was run: as §2
[7] = test system: L1210; test: Cytostatic activity mouse L1210 cells; type: functional, cell-based
[8] = test system: CCRF-CEM; test: Cytostatic activity human CEM cells; type: functional, cell-based
[9] = test system: LoVo; test: Cytostatic activity against human LoVo cells after 96 hrs by MTT assay; type: functional, cell-based
How it was run: (§3)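 Cells were seeded at 5 × 10^3 per well and allowed 24 h to adhere. Compound was added from DMSO stocks as decimal dilutions (final 0.1–100 μM) for 96 h at 37 °C, 5% CO2. MTT (final 0.5 mg/mL) was added for 4 h and formazan solubilised in 10% Triton X-100/PBS. Absorbance was read at 540 nm. IC50 is inhibition relative to control.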

[10] = test system: PC-3; test: Cytostatic activity against human PC3 cells after 96 hrs by MTT assay; type: functional, cell-based; conditions: PC-3, 96 h; how it was run: as §3
[11] = test system: A549; test: Cytostatic activity against human A549 cells after 96 hrs by MTT assay; type: functional, cell-based; conditions: A549, 96 h; how it was run: as §3
[12] = test system: MCF7; test: Cytostatic activity against human MCF7 cells after 96 hrs by MTT assay; type: functional, cell-based; conditions: MCF7, 96 h; how it was run: as §3
[13] = test system: Human alphaherpesvirus 1; test: Antiviral activity against HSV1 KOS assessed as inhibition of virus-induced cytopathicity by cell based assay; type: functional, organism-based
How it was run: (§4)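 Cytopathicity reduction in confluent HEL, Vero, HeLa, CFKC or MDCK monolayers. Cells were inoculated with 100 CCID50 of virus and allowed 1–2 h adsorption. Residual virus was then removed and cells were incubated with serially varied compound. CPE was scored once complete in untreated infected controls. EC50 is the concentration halving virus-induced cytopathicity.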

[14] = test system: Human alphaherpesvirus 1; test: Antiviral activity against thymidine kinase deficient acyclovir resistant HSV1 KOS assessed as inhibition of virus-induced cytopathicity by cell based assay; type: functional, organism-based
[15] = test system: Human alphaherpesvirus 2; test: Antiviral activity against Herpes simplex virus2 G assessed as inhibition of virus-induced cytopathicity by cell based assay; type: functional, organism-based; conditions: strain G; how it was run: as §4
[16] = test system: Vaccinia virus; test: Antiviral activity against Vaccinia virus lederle assessed as inhibition of virus-induced cytopathicity by cell based assay; type: functional, organism-based; conditions: Orthopoxvirus vaccinia
[17] = test system: Respiratory syncytial virus; test: Antiviral activity against Respiratory syncytial virus Long assessed as inhibition of virus-induced cytopathicity by cell based assay; type: functional, organism-based; how it was run: as §4
[18] = test system: Vesicular stomatitis virus; test: Antiviral activity against Vesicular stomatitis virus assessed as inhibition of virus-induced cytopathicity by cell based assay; type: functional, organism-based
[19] = test system: Coxsackievirus B4; test: Antiviral activity against Coxsackievirus B4 assessed as inhibition of virus-induced cytopathicity by cell based assay; type: functional, organism-based; how it was run: as §4
[20] = test system: Mammalian orthoreovirus 1; test: Antiviral activity against Reovirus 1 assessed as inhibition of virus-induced cytopathicity by cell based assay; type: functional, organism-based; how it was run: as §4
[21] = test system: Sindbis virus; test: Antiviral activity against Sindbis virus assessed as inhibition of virus-induced cytopathicity by cell based assay; type: functional, organism-based; how it was run: as §4
[22] = test system: Punta Toro virus; test: Antiviral activity against Punta Toro virus assessed as inhibition of virus-induced cytopathicity by cell based assay; type: functional, organism-based; how it was run: as §4
[23] = test system: Influenza A virus; test: Antiviral activity against influenza A virus H1N1 assessed as inhibition of virus-induced cytopathicity by cell based assay; type: functional, organism-based
[24] = test system: Influenza A virus; test: Antiviral activity against influenza A virus H3N2 assessed as inhibition of virus-induced cytopathicity by cell based assay; type: functional, organism-based
[25] = test system: Human respirovirus 3; test: Antiviral activity against Human parainfluenza virus 3 assessed as inhibition of virus-induced cytopathicity by cell based assay; type: functional, organism-based; how it was run: as §4
[26] = Metabolic stability assessed as half life in the presence of carboxypeptidase Y after 3 hrs at pH 7.6; type: ADME; conditions: Saccharomyces cerevisiae (yeast)

SMILES	inhibition [1]	inhibition [2]	IC50 [3] [µM]	IC50 [4] [µM]	IC50 [5] [µM]	IC50 [6] [µM]	IC50 [7] [µM]	IC50 [8] [µM]	inhibition [13]	inhibition [14]	inhibition [15]	inhibition [16]	inhibition [17]	inhibition [18]	inhibition [19]	inhibition [20]	inhibition [21]	inhibition [22]	inhibition [23]	inhibition [24]	other results
COC(=O)[C@H](C)NP(=O)(OC[C@H]1O[C@@H](n2ccc(=O)[nH]c2=O)[C@@H](O)[C@@H]1O)Oc1ccccc1 (some centres not stated)	inactive	inactive	53	> 100	32	> 100	> 500	> 500	inactive	inactive	inactive	inactive	inactive	inactive	inactive	inactive	inactive	inactive	inactive	inactive	IC50 [9]: > 100 µM; IC50 [10]: > 100 µM; IC50 [11]: > 100 µM; IC50 [12]: > 100 µM; inhibition [25]: inactive
O=c1ccn([C@@H]2O[C@H](CO)[C@@H](O)[C@@H]2O)c(=O)[nH]1 [ARAURIDINE]	inactive	inactive	69	90	25	> 100	170	> 500	inactive	inactive	inactive	inactive	inactive	inactive	inactive	inactive	inactive	inactive	inactive	inactive	inhibition [25]: inactive
CC(C)OC(=O)[C@H](C)NP(=O)(OC[C@H]1O[C@@H](n2ccc(=O)[nH]c2=O)[C@@H](O)[C@@H]1O)Oc1cccc2ccccc12 (some centres not stated)	inactive	inactive	77	84	67	> 100	250	181	inactive	inactive	inactive	inactive	inactive	inactive	inactive	inactive	inactive	inactive	inactive	inactive	IC50 [9]: > 100 µM; IC50 [10]: > 100 µM; IC50 [11]: > 100 µM; IC50 [12]: > 100 µM; inhibition [25]: inactive
O=C(CNP(=O)(OC[C@H]1O[C@@H](n2ccc(=O)[nH]c2=O)[C@@H](O)[C@@H]1O)Oc1ccccc1)OCc1ccccc1 (some centres not stated)	inactive	inactive	52	> 100	39	> 100	256	196	inactive	inactive	inactive	inactive	inactive	inactive	inactive	inactive	inactive	inactive	inactive	inactive	IC50 [9]: > 100 µM; IC50 [10]: > 100 µM; IC50 [11]: > 100 µM; IC50 [12]: > 100 µM; inhibition [25]: inactive
C[C@@H](NP(=O)(OC[C@H]1O[C@@H](n2ccc(=O)[nH]c2=O)[C@@H](O)[C@@H]1O)Oc1ccccc1)C(=O)OCc1ccccc1 (some centres not stated)	inactive	inactive	88	92	90	> 100	470	313	inactive	inactive	inactive	inactive	inactive	inactive	inactive	inactive	inactive	inactive	inactive	inactive	IC50 [9]: > 100 µM; IC50 [10]: > 100 µM; IC50 [11]: > 100 µM; IC50 [12]: 50 µM; inhibition [25]: inactive
C[C@H](NP(=O)(OC[C@H]1O[C@@H](n2ccc(=O)[nH]c2=O)[C@@H](O)[C@@H]1O)Oc1ccccc1)C(=O)OCc1ccccc1 (some centres not stated)	inactive	inactive	38	> 100	63	92	184	188	inactive	inactive	inactive	inactive	inactive	inactive	inactive	inactive	inactive	inactive	inactive	inactive	IC50 [9]: > 100 µM; IC50 [10]: > 100 µM; IC50 [11]: > 100 µM; IC50 [12]: > 100 µM; half-life [26]: 15 min; inhibition [25]: inactive
